Data taken from ChEMBL document CHEMBL4196023, “Cyclic peptide inhibitors of lysine-specific demethylase 1 with improved potency identified by alanine scanning mutagenesis” (Eur J Med Chem, 2018).
Active and inactive are the calls of the source. The rule behind the calls is not given here. Positions of bridges follow the written chain, without caps; N, C: chain ends. Residues, ends and D or L forms follow the SMILES beside them. *: point of attachment. Decanoyl = CCCCCCCCCC(=O)*

Columns and labels:
K562 [1] = test: Antiproliferative activity against human K562 cells after 72 hrs by MTS assay; format: functional, cell-based; details: K562, 72 h
Calu-6 [2] = test: Inhibition of cell proliferation in human Calu6 cells at 50 uM after 72 hrs by MTS assay relative to control; format: functional; details: Calu-6, 72 h
[3] = target: Lysine-specific histone demethylase 1A (Homo sapiens) (UniProt O60341); test: Inhibition of LSD1 in human K562 cells assessed as increase in H3K4me2 expression at 10 uM after 48 hrs by Western lot analysis relative to control; format: cell-based
MCF7 = test: Antiproliferative activity against human MCF7 cells after 72 hrs by MTS assay; format: functional, cell-based; details: MCF7, 72 h
K562 [4] = test: Antiproliferative activity against human K562 cells assessed as cell death at 50 uM after 72 hrs by MTS assay relative to control; format: functional
Calu-6 [5] = test: Antiproliferative activity against human Calu6 cells after 72 hrs by MTS assay; format: functional, cell-based; details: Calu-6, 72 h
[6] = target: Lysine-specific histone demethylase 1A (Homo sapiens) (UniProt O60341); test: Inhibition of LSD1 in human NCI-H526 cells assessed as increase in H3K4me2 marks at promoter of FEZ1 at 100 uM after 48 hrs by ChIP-qPCr method; format: cell-based
How it was run: (§1)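 NCI-H526 small cell lung carcinoma cells treated 48 h at 100 µM alongside an untreated control. Cells formaldehyde cross-linked, nuclei sonicated and chromatin enzymatically digested. IP with H3K4me2 antibody (normal rabbit IgG as negative control) on protein G magnetic beads. Purified DNA quantified by TaqMan qPCR at promoter regions; fold change by comparative CT (Livak). SD from three qPCR wells.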

[7] = target: Lysine-specific histone demethylase 1A (Homo sapiens) (UniProt O60341); test: Inhibition of LSD1 in human NCI-H526 cells assessed as increase in H3K4me2 marks at promoter of IGFBP2 at 100 uM after 48 hrs by ChIP-qPCr method; format: cell-based; how it was run: as §1
[8] = target: Lysine-specific histone demethylase 1A (Homo sapiens) (UniProt O60341); test: Inhibition of LSD1 in human Calu6 cells assessed as increase in H3K4me2 expression at 10 uM after 48 hrs by Western lot analysis relative to control; format: cell-based
[9] = target: Lysine-specific histone demethylase 1A (Homo sapiens) (UniProt O60341); test: Inhibition of LSD1 in human K562 cells assessed as increase in H3K4me2 expression after 48 hrs by Western lot analysis

SMILES | IC50 (K562 [1]) [µM] | inhibition at 50 µM (Calu-6 [2]) [%] | fold change (FC) [3] | IC50 (MCF7) [µM] | Activity (K562 [4]) [%] | IC50 (Calu-6 [5]) [µM] | inhibition [6] | inhibition [7] | Activity [8] | inhibition [9]
N=C(NCCCNCCCCCCCNCCCNC(=N)NC(=N)NCCC(c1ccccc1)c1ccccc1)NC(=N)NCCC(c1ccccc1)c1ccccc1 | 4.3 | 83 | 2 to 17 | 2.5 to 5.1 | 88 | 1.6 to 6.3 | – | – | – | –
CCCCCCCCCC(=O)NCCCC[C@H](NC(=O)[C@H](C)NC(=O)[C@H](CC(C)C)NC(=O)[C@H](CCC(N)=O)NC(=O)[C@H](CCCCN)NC(=O)[C@H](CCCNC(=N)N)NC(=O)[C@@H]1CCCN1C(=O)[C@H](C)NC(=O)[C@H](CCCCN)NC(=O)CNC(=O)CNC(=O)[C@@H](NC(=O)[C@@H]1CCC(=O)NCCCC[C@H](NC(=O)[C@H](CCSC)NC(=O)[C@@H](NC(=O)[C@H](CCCNC(=N)N)NC(=O)[C@H](C)N)[C@@H](C)O)C(=O)N[C@@H]([C@@H](C)O)C(=O)N[C@@H](C)C(=O)N[C@@H](CCCNC(=N)N)C(=O)N[C@@H](CCCCN)C(=O)N1)[C@@H](C)O)C(N)=O | – | – | 17.6 | 36.1 | – | 92.4 | Active | Active | inactive | –
CCCCCCCCCC(=O)NCCCC[C@H](NC(=O)[C@H](C)NC(=O)[C@H](CC(C)C)NC(=O)[C@H](CCC(N)=O)NC(=O)[C@H](CCCCN)NC(=O)[C@H](CCCNC(=N)N)NC(=O)[C@@H]1CCCN1C(=O)[C@H](C)NC(=O)[C@H](CCCCN)NC(=O)CNC(=O)CNC(=O)[C@@H](NC(=O)[C@@H]1CCC(=O)NCCCC[C@H](NC(=O)[C@H](CCSC)NC(=O)[C@H](C)NC(=O)[C@H](CCCNC(=N)N)NC(=O)[C@H](C)N)C(=O)N[C@@H]([C@@H](C)O)C(=O)N[C@@H](C)C(=O)N[C@@H](CCCNC(=N)N)C(=O)N[C@@H](CCCCN)C(=O)N1)[C@@H](C)O)C(N)=O (H-ARAMKTARKETGGKAPRKQLAK(Decanoyl)-NH2; lactam 5-10) | 95.1 | – | 2 to 17 | 28.1 | – | 40.2 | Active | Active | – | Dose-dependent effect
